# Active and inactive are the calls of the source. The rule behind the calls is not given here.
# How the values were obtained:
# [1] = tested on: Klebsiella pneumoniae; test: Antibacterial activity against Klebsiella pneumoniae D 11750/08 up to 500 uM incubated for 24 to 48 hrs under dark condition by microdilution broth assay; format: functional
# Summary of the method: (§1)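 Broth microdilution per M07-A07, modified, in Mueller-Hinton broth adjusted to pH 7.4 (±0.2). Inoculum is prepared in sterile water to McFarland 0.5 (1.5 × 10⁸ CFU/mL). Plates are incubated in the dark at 35 °C in humid air. MIC is read after 24 and 48 h as at least 95% growth reduction versus control (IC₉₅).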
# [2] = tested on: Mycobacterium kansasii; test: Antimycobacterial activity against Mycobacterium kansasii isolate 235/80 after 7 days by micromethod; format: functional; conditions: isolate 235/80, 168 h
# [3] = tested on: Mycobacterium kansasii; test: Antimycobacterial activity against Mycobacterium kansasii isolate 6509/96 after 7 days by micromethod; format: functional; conditions: isolate 6509/96, 168 h
# [4] = tested on: Nakaseomyces glabratus; test: Antifungal activity against Candida glabrata 20/I after 24 hrs by microdilution broth assay; format: functional
# Summary of the method: (§2)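 Broth microdilution per CLSI M27-A3 and M38-A2 in RPMI 1640 with glutamine, buffered to pH 7.0 with MOPS. Compounds are diluted in DMSO. Final inoculum is 5 × 10³ CFU/mL for yeasts and 0.5–5 × 10⁴ CFU/mL for moulds. Plates are incubated in the dark at 35 °C in humid air and read visually and/or at 540 nm after 24 and 48 h. MIC is ≥80% growth reduction (IC₈₀) for yeasts and ≥50% (IC₅₀) for filamentous fungi.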
# [5] = tested on: Candida albicans; test: Antifungal activity against Candida albicans ATCC 44859 after 24 hrs by microdilution broth assay; format: functional; conditions: ATCC 44859, 24 h; summary of the method: as §2
# [6] = tested on: Candida tropicalis; test: Antifungal activity against Candida tropicalis 156 after 48 hrs by microdilution broth assay; format: functional; conditions: Candida tropicalis, 156, 48 h; summary of the method: as §2
# [7] = tested on: Candida albicans; test: Antifungal activity against Candida albicans ATCC 44859 after 48 hrs by microdilution broth assay; format: functional; conditions: ATCC 44859, 48 h; summary of the method: as §2
# [8] = tested on: Candida tropicalis; test: Antifungal activity against Candida tropicalis 156 after 24 hrs by microdilution broth assay; format: functional; conditions: Candida tropicalis, 156, 24 h; summary of the method: as §2
# [9] = tested on: Staphylococcus aureus; test: Antibacterial activity against methicillin-resistant Staphylococcus aureus H 5996/08 incubated for 48 hrs under dark condition by microdilution broth assay; format: functional; conditions: H 5996/08, 48 h
# Summary of the method: (§3)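 Microdilution broth method modified per M07-A07, in Mueller-Hinton broth adjusted to pH 7.4 (±0.2). Inoculum made in sterile water to 0.5 McFarland (1.5 × 10⁸ CFU/mL). Plates incubated in the dark at 35 °C in a humid atmosphere, with reads at 24 and 48 h. MIC taken as at least 95% growth reduction (IC₉₅) versus control.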
# [10] = tested on: Enterococcus; test: Antibacterial activity against Enterococcus sp. J 14365/08 incubated for 48 hrs under dark condition by microdilution broth assay; conditions: J 14365/08, 48 h
# [11] = tested on: Mycobacterium tuberculosis; test: Antimycobacterial activity against Mycobacterium tuberculosis H37Rv 331/88 measured after 21 days by micromethod; format: functional; conditions: H37Rv 331/88, 504 h
# [12] = tested on: Lichtheimia corymbifera; test: Antifungal activity against Absidia corymbifera 272 after 24 to 48 hrs hrs by microdilution broth assay; format: functional; summary of the method: as §2
# [13] = tested on: Staphylococcus epidermidis; test: Antibacterial activity against Staphylococcus epidermidis H 6966/08 incubated for 24 hrs under dark condition by microdilution broth assay; format: functional; conditions: H 6966/08, 24 h; summary of the method: as §1
# [14] = tested on: Staphylococcus aureus; test: Antibacterial activity against Staphylococcus aureus CCM 4516/08 incubated for 24 hrs under dark condition by microdilution broth assay; format: functional; conditions: CCM 4516/08, 24 h; summary of the method: as §1
# [15] = tested on: Mycobacterium kansasii; test: Antimycobacterial activity against Mycobacterium kansasii isolate 6509/96 after 14 days by micromethod; format: functional; conditions: isolate 6509/96, 336 h
# [16] = tested on: Aspergillus fumigatus; test: Antifungal activity against Aspergillus fumigatus 231 after 48 hrs by microdilution broth assay; format: functional; conditions: Aspergillus fumigatus, 231, 48 h; summary of the method: as §2
# [17] = tested on: Mycobacterium kansasii; test: Antimycobacterial activity against Mycobacterium kansasii isolate 235/80 after 14 days by micromethod; format: functional; conditions: isolate 235/80, 336 h
# [18] = tested on: Klebsiella pneumoniae; test: Antibacterial activity against ESBL positive Klebsiella pneumoniae J 14368/08 up to 500 uM incubated for 24 to 48 hrs under dark condition by microdilution broth assay; format: functional; summary of the method: as §1
# [19] = tested on: Aspergillus fumigatus; test: Antifungal activity against Aspergillus fumigatus 231 after 24 hrs by microdilution broth assay; format: functional; conditions: Aspergillus fumigatus, 231, 24 h; summary of the method: as §2
# [20] = tested on: Pichia kudriavzevii; test: Antifungal activity against Candida krusei E28 after 24 to 48 hrs hrs by microdilution broth assay; format: functional; summary of the method: as §2
# [21] = tested on: Escherichia coli; test: Antibacterial activity against Escherichia coli CCM 4517 incubated for 48 hrs under dark condition by microdilution broth assay; format: functional; conditions: CCM 4517, 48 h; summary of the method: as §1
# [22] = tested on: Trichophyton mentagrophytes; test: Antifungal activity against Trichophyton mentagrophytes 445 after 72 hrs by microdilution broth assay; format: functional; conditions: Trichophyton mentagrophytes, 445, 72 h
# Summary of the method: (§4)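 Broth microdilution per CLSI M38-A2 in RPMI 1640 with glutamine, buffered to pH 7.0 with MOPS, with DMSO as diluent. Final inoculum is 0.5–5 × 10⁴ CFU/mL. Plates are incubated in the dark at 35 °C in humid air and read visually and/or at 540 nm after 72 and 120 h. MIC is at least 50% growth reduction versus control.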
# [23] = tested on: Staphylococcus aureus; test: Antibacterial activity against methicillin-resistant Staphylococcus aureus H 5996/08 incubated for 24 hrs under dark condition by microdilution broth assay; format: functional; conditions: H 5996/08, 24 h; summary of the method: as §3
# [24] = tested on: Trichosporon asahii; test: Antifungal activity against Trichosporon asahii 1188 after 24 hrs by microdilution broth assay; format: functional; conditions: Trichosporon asahii, 1188, 24 h; summary of the method: as §2
# [25] = tested on: Staphylococcus aureus; test: Antibacterial activity against Staphylococcus aureus CCM 4516/08 incubated for 48 hrs under dark condition by microdilution broth assay; format: functional; conditions: CCM 4516/08, 48 h; summary of the method: as §1
# [26] = tested on: Staphylococcus epidermidis; test: Antibacterial activity against Staphylococcus epidermidis H 6966/08 incubated for 48 hrs under dark condition by microdilution broth assay; format: functional; conditions: H 6966/08, 48 h; summary of the method: as §1
# [27] = tested on: Trichophyton mentagrophytes; test: Antifungal activity against Trichophyton mentagrophytes 445 after 120 hrs by microdilution broth assay; format: functional; conditions: Trichophyton mentagrophytes, 445, 120 h; summary of the method: as §4
# [28] = tested on: Mycobacterium kansasii; test: Antimycobacterial activity against Mycobacterium kansasii isolate 235/80 after 21 days by micromethod; format: functional; conditions: isolate 235/80, 504 h
# [29] = tested on: Mycobacterium avium; test: Antimycobacterial activity against Mycobacterium avium 330/88 measured after 21 days by micromethod; format: functional; conditions: 330/88, 504 h
# [30] = tested on: Enterococcus; test: Antibacterial activity against Enterococcus sp. J 14365/08 incubated for 24 hrs under dark condition by microdilution broth assay; conditions: J 14365/08, 24 h
# [31] = tested on: Mycobacterium tuberculosis; test: Antimycobacterial activity against Mycobacterium tuberculosis H37Rv 331/88 measured after 14 days by micromethod; format: functional; conditions: H37Rv 331/88, 336 h
# [32] = tested on: Mycobacterium avium; test: Antimycobacterial activity against Mycobacterium avium 330/88 measured after 14 days by micromethod; format: functional; conditions: 330/88, 336 h
# [33] = tested on: Nakaseomyces glabratus; test: Antifungal activity against Candida glabrata 20/I after 48 hrs by microdilution broth assay; format: functional; summary of the method: as §2
# [34] = tested on: Escherichia coli; test: Antibacterial activity against Escherichia coli CCM 4517 incubated for 24 hrs under dark condition by microdilution broth assay; format: functional; conditions: CCM 4517, 24 h; summary of the method: as §1
# [35] = tested on: Mycobacterium kansasii; test: Antimycobacterial activity against Mycobacterium kansasii isolate 6509/96 after 21 days by micromethod; format: functional; conditions: isolate 6509/96, 504 h
# [36] = tested on: Trichosporon asahii; test: Antifungal activity against Trichosporon asahii 1188 after 48 hrs by microdilution broth assay; format: functional; conditions: Trichosporon asahii, 1188, 48 h; summary of the method: as §2
# [37] = Solubility of the compound in Sula's semisynthetic medium up to 1 mM; format: physicochemical
# [38] = tested on: Pseudomonas aeruginosa; test: Antibacterial activity against Pseudomonas aeruginosa CCM 1961 up to 500 uM incubated for 24 to 48 hrs under dark condition by microdilution broth assay; format: functional; summary of the method: as §1
SMILES,Activity [1],MIC [2] [µM],MIC [3] [µM],MIC80 [4] [µM],MIC80 [5] [µM],MIC80 [6] [µM],MIC80 [7] [µM],MIC80 [8] [µM],MIC [11] [µM],Activity [12],MIC [15] [µM],MIC50 [16] [µM],MIC [17] [µM],Activity [18],MIC50 [19] [µM],MIC50 [22] [µM],MIC80 [24] [µM],MIC50 [27] [µM],MIC80 [33] [µM],MIC80 [36] [µM],also measured
O=C(O)CN1C(=O)/C(=C/c2ccc(O)cc2)SC1=S,inactive,1000,1000,> 500,500,> 500,500,> 500,1000,inactive,1000,> 500,1000,inactive,> 500,> 500,> 500,> 500,> 500,> 500,MIC95 [9]: > 500 µM; MIC95 [10]: > 500 µM; MIC95 [13]: 250 µM; MIC95 [14]: 500 µM; Activity [20]: inactive; MIC95 [21]: > 500 µM; MIC95 [23]: 500 µM; MIC95 [25]: > 500 µM; MIC95 [26]: 500 µM; MIC [28]: 1000 µM; MIC [29]: 1000 µM; MIC95 [30]: > 500 µM; MIC [31]: 1000 µM; MIC [32]: 1000 µM; MIC95 [34]: > 500 µM; MIC [35]: 1000 µM; solubility [37]: Soluble; Activity [38]: inactive
O=C(CN1C(=O)CSC1=S)Nc1ccccc1,inactive,1000,1000,> 500,> 500,500,> 500,500,1000,inactive,1000,> 500,1000,inactive,> 500,> 500,> 500,> 500,> 500,> 500,MIC95 [9]: > 500 µM; MIC95 [10]: 500 µM; MIC95 [13]: 500 µM; MIC95 [14]: 500 µM; Activity [20]: inactive; MIC95 [21]: > 500 µM; MIC95 [23]: > 500 µM; MIC95 [25]: 500 µM; MIC95 [26]: 500 µM; MIC [28]: 1000 µM; MIC [29]: > 1000 µM; MIC95 [30]: 500 µM; MIC [31]: 1000 µM; MIC [32]: 1000 µM; MIC95 [34]: > 500 µM; MIC [35]: 1000 µM; solubility [37]: Soluble; Activity [38]: inactive
O=C(CN1C(=O)CSC1=S)Oc1ccc(Cl)cc1,inactive,250,250,> 500,> 500,> 500,> 500,> 500,500,inactive,500,> 500,500,inactive,> 500,500,> 500,500,> 500,> 500,Activity [20]: inactive; MIC [28]: 1000 µM; MIC [29]: 1000 µM; MIC [31]: 250 µM; MIC [32]: 1000 µM; MIC [35]: 500 µM; solubility [37]: Soluble; Activity [38]: inactive
O=C(CN1C(=O)CSC1=S)Oc1ccc(C(F)(F)F)cc1,inactive,1000,1000,500,> 500,> 500,> 500,> 500,1000,inactive,1000,> 500,1000,inactive,> 500,125,500,250,> 500,> 500,MIC95 [9]: 62.5 µM; MIC95 [10]: 62.5 µM; MIC95 [13]: 15.6 µM; MIC95 [14]: 15.6 µM; Activity [20]: inactive; MIC95 [21]: > 500 µM; MIC95 [23]: 15.6 µM; MIC95 [25]: 62.5 µM; MIC95 [26]: 62.5 µM; MIC [28]: 1000 µM; MIC [29]: 1000 µM; MIC95 [30]: 15.6 µM; MIC [31]: 500 µM; MIC [32]: 1000 µM; MIC95 [34]: > 500 µM; MIC [35]: 1000 µM; solubility [37]: Soluble; Activity [38]: inactive
OC(Cn1cncn1)(Cn1cncn1)c1ccc(F)cc1F [FLUCONAZOLE],–,–,–,62.5,0.24,> 500,0.24,> 500,–,–,–,> 500,–,–,> 500,7.81,250,125,500,500,–
O=C(O)CN1C(=O)/C(=C/c2ccccn2)SC1=S,inactive,500,500,≥ 0.98,≥ 0.98,≥ 0.98,≥ 0.98,≥ 0.98,500,inactive,500,≥ 0.98,1000,inactive,≥ 0.98,≥ 0.98,≥ 0.98,≥ 0.98,≥ 0.98,≥ 0.98,Activity [20]: inactive; MIC [28]: 1000 µM; MIC [29]: 1000 µM; MIC [31]: 250 µM; MIC [32]: 1000 µM; MIC [35]: 1000 µM; solubility [37]: Soluble; Activity [38]: inactive

# — ChEMBL document CHEMBL3992547, “Antimicrobial activity of rhodanine-3-acetic acid derivatives” (Bioorg Med Chem, 2017)
